Laboratory results taken from ChEMBL document CHEMBL1687778, “Genetic determinants involved in the susceptibility of Pseudomonas aeruginosa to beta-lactam antibiotics” (2010).
Values after ≈ are worked out from the molar mass of the structure shown.

Key:
Assay type in all cases: functional
Pseudomonas aeruginosa [1] = assay: Antimicrobial activity against Pseudomonas aeruginosa PA14 PA0667 harboring mutation in putative metallopeptidase by Etest method
Method in brief: (§1)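 Overnight LB cultures (37°C) diluted in sterile 0.85% NaCl to about 1 × 10^7 CFU/ml. 100 µl spread on Mueller-Hinton agar, one Etest strip per plate, 18 h at 37°C. Ceftazidime, imipenem and meropenem tested. Wild-type PA14 plate included in each set. Each mutant verified in triplicate.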

Pseudomonas aeruginosa [2] = assay: Antimicrobial activity against wild type Pseudomonas aeruginosa PA14 by Etest method
Method in brief: (§2)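 Etest MIC. Overnight LB cultures at 37°C were diluted in sterile 0.85% NaCl to about 1 × 10^7 CFU/ml. 100 µl was spread on Mueller-Hinton agar, one strip was placed per plate, and plates were incubated at 37°C for 18 h. Equal cell numbers were seeded per plate, and results were verified in triplicate. PA14 wild type was included in each set as a susceptibility control.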

Pseudomonas aeruginosa [3] = assay: Antimicrobial activity against Pseudomonas aeruginosa PA14 PA0807 harboring ampDh3 mutant gene by Etest method; method in brief: as §1
Pseudomonas aeruginosa [4] = assay: Antimicrobial activity against Pseudomonas aeruginosa PA14 PA0908 harboring mutation in hypothetical protein by Etest method; method in brief: as §1
Pseudomonas aeruginosa [5] = assay: Antimicrobial activity against Pseudomonas aeruginosa PA14 PA1348 harboring mutation in conserved hypothetical protein by Etest method; method in brief: as §1
Pseudomonas aeruginosa [6] = assay: Antimicrobial activity against Pseudomonas aeruginosa PA14 PA14_15600 harboring mutation in conserved hypothetical protein by Etest method; method in brief: as §1
Pseudomonas aeruginosa [7] = assay: Antimicrobial activity against Pseudomonas aeruginosa PA14 PA14_43090 harboring mutation in hypothetical protein by Etest method; method in brief: as §1
Pseudomonas aeruginosa [8] = assay: Antimicrobial activity against Pseudomonas aeruginosa PA14 PA14_06490 harboring mutation in hypothetical protein by Etest method; method in brief: as §1
Pseudomonas aeruginosa [9] = assay: Antimicrobial activity against Pseudomonas aeruginosa PA14 PA2797 harboring mutation in putative anti-anti-sigma factor by Etest method; method in brief: as §1
Pseudomonas aeruginosa [10] = assay: Antimicrobial activity against Pseudomonas aeruginosa PA14 PA3141 harboring wbpM mutant gene by Etest method; method in brief: as §1
Pseudomonas aeruginosa [11] = assay: Antimicrobial activity against Pseudomonas aeruginosa PA14 PA3520 harboring mutation in putative periplasmic metal-binding protein by Etest method; method in brief: as §2
Pseudomonas aeruginosa [12] = assay: Antimicrobial activity against Pseudomonas aeruginosa PA14 PA3620 harboring mutS mutant gene by Etest method; method in brief: as §2
Pseudomonas aeruginosa [13] = assay: Antimicrobial activity against Pseudomonas aeruginosa PA14 PA3667 harboring mutation in putative cysteine sulfinate desulfinase by Etest method; method in brief: as §2
Pseudomonas aeruginosa [14] = assay: Antimicrobial activity against Pseudomonas aeruginosa PA14 PA3704 harboring wspE mutant gene by Etest method; method in brief: as §2
Pseudomonas aeruginosa [15] = assay: Antimicrobial activity against Pseudomonas aeruginosa PA14 PA4527 harboring pilC mutant gene by Etest method; method in brief: as §2
Pseudomonas aeruginosa [16] = assay: Antimicrobial activity against Pseudomonas aeruginosa PA14 PA4748 harboring tpiA mutant gene by Etest method; method in brief: as §2
Pseudomonas aeruginosa [17] = assay: Antimicrobial activity against Pseudomonas aeruginosa PA14 PA4946 harboring mutL mutant gene by Etest method; method in brief: as §2
Pseudomonas aeruginosa [18] = assay: Antimicrobial activity against Pseudomonas aeruginosa PA14 PA5000 harboring wapR mutant gene by Etest method; method in brief: as §2
Pseudomonas aeruginosa [19] = assay: Antimicrobial activity against Pseudomonas aeruginosa PA14 PA5001 harboring mutation in conserved hypothetical protein by Etest method; method in brief: as §2
Pseudomonas aeruginosa [20] = assay: Antimicrobial activity against Pseudomonas aeruginosa PA14 PA5002 harboring mutation in hypothetical protein by Etest method; method in brief: as §2
Pseudomonas aeruginosa [21] = assay: Antimicrobial activity against Pseudomonas aeruginosa PA14 PA5005 harboring mutation in putative carbamoyltransferase by Etest method; method in brief: as §2
Pseudomonas aeruginosa [22] = assay: Antimicrobial activity against Pseudomonas aeruginosa PA14 PA5038 harboring aroB mutant gene by Etest method; method in brief: as §2
Pseudomonas aeruginosa [23] = assay: Antimicrobial activity against Pseudomonas aeruginosa PA14 PA5192 harboring pckA mutant gene by Etest method; method in brief: as §2
Pseudomonas aeruginosa [24] = assay: Antimicrobial activity against Pseudomonas aeruginosa PA14 PA5443 harboring uvrD mutant gene by Etest method; method in brief: as §2
Pseudomonas aeruginosa [25] = assay: Antimicrobial activity against Pseudomonas aeruginosa PA14 PA0011 harboring mutation in putative 2-OH-lauroyltransferase by Etest method; method in brief: as §1
Pseudomonas aeruginosa [26] = assay: Antimicrobial activity against Pseudomonas aeruginosa PA14 PA0401 harboring mutation in Noncatalytic dihydroorotase-like protein by Etest method; method in brief: as §1
Pseudomonas aeruginosa [27] = assay: Antimicrobial activity against Pseudomonas aeruginosa PA14 PA0427 harboring oprM mutant gene by Etest method; method in brief: as §1
Pseudomonas aeruginosa [28] = assay: Antimicrobial activity against Pseudomonas aeruginosa PA14 PA0764 harboring mucB mutant gene by Etest method; method in brief: as §1
Pseudomonas aeruginosa [29] = assay: Antimicrobial activity against Pseudomonas aeruginosa PA14 PA0766 harboring mucD mutant gene by Etest method; method in brief: as §1
Pseudomonas aeruginosa [30] = assay: Antimicrobial activity against Pseudomonas aeruginosa PA14 PA1011 harboring mutation in putative lipoprotein by Etest method; method in brief: as §1
Pseudomonas aeruginosa [31] = assay: Antimicrobial activity against Pseudomonas aeruginosa PA14 PA1195 harboring mutation in putative dimethylarginine dimethylaminohydrolase by Etest method; method in brief: as §1
Pseudomonas aeruginosa [32] = assay: Antimicrobial activity against Pseudomonas aeruginosa PA14 PA14_07490/07510 harboring mutation in intergenic region by Etest method; method in brief: as §1
Pseudomonas aeruginosa [33] = assay: Antimicrobial activity against Pseudomonas aeruginosa PA14 PA1483 harboring cycH mutant gene by Etest method; method in brief: as §1
Pseudomonas aeruginosa [34] = assay: Antimicrobial activity against Pseudomonas aeruginosa PA14 PA2128 harboring cupA1 mutant gene by Etest method; method in brief: as §1
Pseudomonas aeruginosa [35] = assay: Antimicrobial activity against Pseudomonas aeruginosa PA14 PA2963 harboring mutation in putative aminodeoxychorismate lyase by Etest method; method in brief: as §1
Pseudomonas aeruginosa [36] = assay: Antimicrobial activity against Pseudomonas aeruginosa PA14 PA2970 harboring rpmF mutant gene by Etest method; method in brief: as §1
Pseudomonas aeruginosa [37] = assay: Antimicrobial activity against Pseudomonas aeruginosa PA14 PA3050 harboring pyrD mutant gene by Etest method; method in brief: as §1
Pseudomonas aeruginosa [38] = assay: Antimicrobial activity against Pseudomonas aeruginosa PA14 PA3433 harboring mutation in putative transcriptional regulator, LysR family by Etest method; method in brief: as §2
Pseudomonas aeruginosa [39] = assay: Antimicrobial activity against Pseudomonas aeruginosa PA14 PA3649 harboring mutation in putative membrane-associated zinc metalloprotease by Etest method; method in brief: as §2
Pseudomonas aeruginosa [40] = assay: Antimicrobial activity against Pseudomonas aeruginosa PA14 PA3800 harboring mutation in conserved hypothetical protein by Etest method; method in brief: as §2
Pseudomonas aeruginosa [41] = assay: Antimicrobial activity against Pseudomonas aeruginosa PA14 PA3818 harboring suhB mutant gene by Etest method; method in brief: as §2
Pseudomonas aeruginosa [42] = assay: Antimicrobial activity against Pseudomonas aeruginosa PA14 PA3978 harboring mutation in hypothetical protein by Etest method; method in brief: as §2
Pseudomonas aeruginosa [43] = assay: Antimicrobial activity against Pseudomonas aeruginosa PA14 PA4007 harboring proA mutant gene by Etest method; method in brief: as §2
Pseudomonas aeruginosa [44] = assay: Antimicrobial activity against Pseudomonas aeruginosa PA14 PA4088 harboring mutation in putative aminotransferase by Etest method; method in brief: as §2
Pseudomonas aeruginosa [45] = assay: Antimicrobial activity against Pseudomonas aeruginosa PA14 PA4753 harboring mutation in putative RNA-binding protein by Etest method; method in brief: as §2
Pseudomonas aeruginosa [46] = assay: Antimicrobial activity against Pseudomonas aeruginosa PA14 PA5288 harboring glnK mutant gene by Etest method; method in brief: as §2
Pseudomonas aeruginosa [47] = assay: Antimicrobial activity against Pseudomonas aeruginosa PA14 PA5366 harboring pstB mutant gene by Etest method; method in brief: as §2
Pseudomonas aeruginosa [48] = assay: Antimicrobial activity against Pseudomonas aeruginosa PA14 PA14_23430 harboring mutation in putative heparinase by Etest method; method in brief: as §1

`CC(C)(O/N=C(\C(=O)N[C@@H]1C(=O)N2C(C(=O)[O-])=C(C[n+]3ccccc3)CS[C@H]12)c1csc(N)n1)C(=O)O` [CEFTAZIDIME] showed an MIC (Pseudomonas aeruginosa [1]) of 2 µg/mL (≈ 3.66 µM), an MIC (Pseudomonas aeruginosa [2]) of 0.75 µg/mL (≈ 1.37 µM) and an MIC (Pseudomonas aeruginosa [3]) of 0.75 µg/mL (≈ 1.37 µM). The MIC (Pseudomonas aeruginosa [4]) was 2 µg/mL (≈ 3.66 µM), the MIC (Pseudomonas aeruginosa [5]) was 1.5 µg/mL (≈ 2.74 µM) and the MIC (Pseudomonas aeruginosa [6]) was 1.5 µg/mL (≈ 2.74 µM). The MIC (Pseudomonas aeruginosa [7]) was 2 µg/mL (≈ 3.66 µM), the MIC (Pseudomonas aeruginosa [8]) was 2 µg/mL (≈ 3.66 µM) and the MIC (Pseudomonas aeruginosa [9]) was 3 µg/mL (≈ 5.49 µM). It also gave an MIC (Pseudomonas aeruginosa [10]) of 2 µg/mL (≈ 3.66 µM), an MIC (Pseudomonas aeruginosa [11]) of 1.5 µg/mL (≈ 2.74 µM) and an MIC (Pseudomonas aeruginosa [12]) of 2 µg/mL (≈ 3.66 µM). The MIC (Pseudomonas aeruginosa [13]) was 3 µg/mL (≈ 5.49 µM), the MIC (Pseudomonas aeruginosa [14]) was 2 µg/mL (≈ 3.66 µM) and the MIC (Pseudomonas aeruginosa [15]) was 2 µg/mL (≈ 3.66 µM). It also gave an MIC (Pseudomonas aeruginosa [16]) of 1.5 µg/mL (≈ 2.74 µM), an MIC (Pseudomonas aeruginosa [17]) of 1.5 µg/mL (≈ 2.74 µM) and an MIC (Pseudomonas aeruginosa [18]) of 4 µg/mL (≈ 7.32 µM). It also gave an MIC (Pseudomonas aeruginosa [19]) of 3 µg/mL (≈ 5.49 µM), an MIC (Pseudomonas aeruginosa [20]) of 1.5 µg/mL (≈ 2.74 µM) and an MIC (Pseudomonas aeruginosa [21]) of 3 µg/mL (≈ 5.49 µM). The MIC (Pseudomonas aeruginosa [22]) was 3 µg/mL (≈ 5.49 µM), the MIC (Pseudomonas aeruginosa [23]) was 0.5 µg/mL (≈ 0.915 µM) and the MIC (Pseudomonas aeruginosa [24]) was 1.5 µg/mL (≈ 2.74 µM). It also gave an MIC (Pseudomonas aeruginosa [25]) of 0.38 µg/mL (≈ 0.695 µM), an MIC (Pseudomonas aeruginosa [26]) of 0.38 µg/mL (≈ 0.695 µM) and an MIC (Pseudomonas aeruginosa [27]) of 0.38 µg/mL (≈ 0.695 µM). It also gave an MIC (Pseudomonas aeruginosa [28]) of 0.75 µg/mL (≈ 1.37 µM), an MIC (Pseudomonas aeruginosa [29]) of 0.38 µg/mL (≈ 0.695 µM) and an MIC (Pseudomonas aeruginosa [30]) of 0.5 µg/mL (≈ 0.915 µM). It also gave an MIC (Pseudomonas aeruginosa [31]) of 0.5 µg/mL (≈ 0.915 µM), an MIC (Pseudomonas aeruginosa [32]) of 0.5 µg/mL (≈ 0.915 µM) and an MIC (Pseudomonas aeruginosa [33]) of 0.5 µg/mL (≈ 0.915 µM). The MIC (Pseudomonas aeruginosa [34]) was 0.5 µg/mL (≈ 0.915 µM), the MIC (Pseudomonas aeruginosa [35]) was 0.75 µg/mL (≈ 1.37 µM) and the MIC (Pseudomonas aeruginosa [36]) was 0.5 µg/mL (≈ 0.915 µM). The MIC (Pseudomonas aeruginosa [37]) was 0.5 µg/mL (≈ 0.915 µM), the MIC (Pseudomonas aeruginosa [38]) was 0.5 µg/mL (≈ 0.915 µM) and the MIC (Pseudomonas aeruginosa [39]) was 0.5 µg/mL (≈ 0.915 µM). It also gave an MIC (Pseudomonas aeruginosa [40]) of 0.25 µg/mL (≈ 0.457 µM), an MIC (Pseudomonas aeruginosa [41]) of 0.5 µg/mL (≈ 0.915 µM) and an MIC (Pseudomonas aeruginosa [42]) of 0.75 µg/mL (≈ 1.37 µM). It also gave an MIC (Pseudomonas aeruginosa [43]) of 0.75 µg/mL (≈ 1.37 µM), an MIC (Pseudomonas aeruginosa [44]) of 0.25 µg/mL (≈ 0.457 µM) and an MIC (Pseudomonas aeruginosa [45]) of 0.25 µg/mL (≈ 0.457 µM). The MIC (Pseudomonas aeruginosa [46]) was 0.5 µg/mL (≈ 0.915 µM), the MIC (Pseudomonas aeruginosa [47]) was 0.75 µg/mL (≈ 1.37 µM) and the MIC (Pseudomonas aeruginosa [48]) was 2 µg/mL (≈ 3.66 µM).
